The source made the active and inactive calls. No cut-off for these calls is given here.
Legend:
A498 [1] = assay: Cell cycle arrest in human A498 cells assessed as accumulation at sub-G1 phase at 0.5 uM after 48 hrs by propidium iodide staining-based flow cytometry (reference value: 0.10 +/- 0.07%); type: functional
A498 [2] = assay: Cytotoxicity against human A498 cells assessed as reduction in cell viability at 0.1 uM after 48 hrs by MTT assay relative to control; type: functional
SF-268 = assay: Cytotoxicity against human SF268 cells after 48 hrs by sulforhodamine B assay; type: functional; settings: SF-268, 48 h
A498 [3] = assay: Induction of apoptosis in human A498 cells assessed as late apoptotic cells at 0.5 uM after 12 hrs by AnnexinV/FITC-propidium iodide staining-based flow cytometry (reference value: 9.6%); type: functional
Summary of the method: (§1)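 Flow cytometry with annexin V-FITC/PI double labeling of A498 cells treated for 12, 24, 36 or 48 h; untreated cells served as the 0 h control. Stained in binding buffer for 15 min at room temperature in the dark, with more binding buffer added just before analysis. Annexin V+/PI− (Q4) counted as early apoptotic and annexin V+/PI+ (Q2) as late apoptotic.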

A498 [4] = assay: Cell cycle arrest in human A498 cells assessed as accumulation at S phase at 0.5 uM after 36 hrs by propidium iodide staining-based flow cytometry (reference value: 15.92 +/- 0.03%); type: functional
A498 [5] = assay: Cytotoxicity against human A498 cells assessed as reduction in cell viability at 0.5 uM after 48 hrs by MTT assay relative to control; type: functional
A498 [6] = assay: Cytotoxicity against human A498 cells after 48 hrs by MTT assay; type: functional, cell-based
A498 [7] = assay: Cytotoxicity against human A498 cells assessed as reduction in cell viability at 1 uM after 48 hrs by MTT assay relative to control; type: functional
OVCAR-8 = assay: Cytotoxicity against human OVCAR8 cells after 48 hrs by sulforhodamine B assay; type: functional; settings: OVCAR-8, 48 h
A498 [8] = assay: Induction of apoptosis in human A498 cells assessed as early apoptotic cells at 0.5 uM after 36 hrs by AnnexinV/FITC-propidium iodide staining-based flow cytometry (reference value: 3.9%); type: functional
A498 [9] = assay: Induction of apoptosis in human A498 cells assessed as increase in Apaf-1 level at 0.5 uM after 6 to 48 hrs by Western blotting analysis; type: functional, cell-based
Summary of the method: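 A498 cells exposed for 6, 12, 24, 36 or 48 h, then washed in PBS and lysed. Lysates were held on ice for 30 min and spun at 12 000g for 20 min. Supernatant protein was measured by Bradford assay, run on 10% SDS-PAGE and transferred to nitrocellulose. Blots were probed for AIF, Endo G, Apaf-1, cytochrome c, caspase 9 and caspase 3, with β-actin as loading control; n = 3 independent experiments.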

OVCAR-5 = assay: Cytotoxicity against human OVCAR5 cells after 48 hrs by sulforhodamine B assay; type: functional; settings: OVCAR-5, 48 h
SF-539 = assay: Cytotoxicity against human SF539 cells after 48 hrs by sulforhodamine B assay; type: functional; settings: SF-539, 48 h
786-0 = assay: Cytotoxicity against human 786-0 cells after 48 hrs by sulforhodamine B assay; type: functional; settings: 786-0, 48 h
UACC-62 = assay: Cytotoxicity against human UACC62 cells after 48 hrs by sulforhodamine B assay; type: functional; settings: UACC-62, 48 h
Hs-578T = assay: Cytotoxicity against human Hs578T cells after 48 hrs by sulforhodamine B assay; type: functional
A498 [10] = assay: Antitumor activity against human A498 cells xenografted in BALB/cAnN.Cg-Foxn1nu/CrlNarl nude mouse assessed as suppression of tumor growth at 30 to 60 mg/kg/day, ip qd; type: functional, organism-based; settings: TDE = time-dependent effect
Summary of the method: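 Male nude mice (18–20 g, 4–6 weeks) were inoculated subcutaneously with A498 cells, 2 × 10⁶ per mouse in 0.1 mL PBS. Once tumors reached 100 mm³, mice were randomized and given ip doses of 30 or 60 mg/kg, 5 times per week for 4 weeks. Body weight and tumor size were recorded every 7 days over 28 days. Volume = 1/2 ([…]).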

CAKI-1 = assay: Cytotoxicity against human Caki1 cells after 48 hrs by sulforhodamine B assay; type: functional; settings: CAKI-1, 48 h
A498 [11] = assay: Cell cycle arrest in human A498 cells assessed as accumulation at S phase at 0.5 uM after 24 hrs by propidium iodide staining-based flow cytometry (reference value: 15.92 +/- 0.03%); type: functional
A498 [12] = assay: Cytotoxicity against human A498 cells assessed as cell shrinkage at 0.5 uM after 24 hrs by phase contrast microscopy; type: functional, cell-based
Summary of the method: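 A498 cells were plated at 5 × 10⁵ per well and exposed to 0.5 µM for 24 h. Cell rounding and shrinkage were scored by microscopy against untreated control cells.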

A498 [13] = assay: Induction of apoptosis in human A498 cells assessed as late apoptotic cells at 0.5 uM after 48 hrs by AnnexinV/FITC-propidium iodide staining-based flow cytometry (reference value: 9.6%); type: functional; summary of the method: as §1
SW-620 = assay: Cytotoxicity against human SW620 cells after 48 hrs by sulforhodamine B assay; type: functional; settings: SW-620, 48 h
TK-10 = assay: Cytotoxicity against human TK10 cells after 48 hrs by sulforhodamine B assay; type: functional; settings: TK-10, 48 h
K562 = assay: Cytotoxicity against human K562 cells after 48 hrs by sulforhodamine B assay; type: functional; settings: K562, 48 h
A498 [14] = assay: Cell cycle arrest in human A498 cells assessed as accumulation at sub-G1 phase at 0.5 uM after 24 hrs by propidium iodide staining-based flow cytometry (reference value: 0.10 +/- 0.07%); type: functional
MOLT-4 = assay: Cytotoxicity against human MOLT4 cells after 48 hrs by sulforhodamine B assay; type: functional; settings: MOLT-4, 48 h
A498 [15] = assay: Cell cycle arrest in human A498 cells assessed as accumulation at G0/G1 phase at 0.5 uM after 48 hrs by propidium iodide staining-based flow cytometry (reference value: 78.70 +/- 0.02%); type: functional
[16] = Cytotoxicity against human EKVX cells after 48 hrs by sulforhodamine B assay; type: functional
[17] = read-out: pLC50 (the source's name) (converted)

With OCc1ccc(Cn2c3ccccc3c3oc(CO)cc32)o1 the Activity (A498 [1]) was 12.76%, the Activity (A498 [2]) was 82.8% and the GI50 (SF-268) was 97.7 µM. For the same compound, the CC50 (SF-268; [17]) was > 100 µM, the TGI (SF-268; read-out: pTGI) was > 100 µM and the Activity (A498 [3]) was 10%. The Activity (A498 [4]) was 14.33%, the Activity (A498 [5]) was 37.5% and the Activity (A498 [6]) was “Dose-dependent effect”. The IC50 (A498 [6]; A498, 48 h) was 0.21 µM, the Activity (A498 [7]) was 19.4% and the GI50 (OVCAR-8) was > 100 µM. The CC50 (OVCAR-8; [17]) was > 100 µM, the TGI (OVCAR-8; read-out: pTGI) was > 100 µM and the Activity (A498 [8]) was 21.5%. The Activity (A498 [9]) was “Active”, the GI50 (OVCAR-5) was 0.331 µM and the TGI (OVCAR-5; read-out: pTGI (converted)) was 1.2 µM. For the same compound, the GI50 (SF-539) was > 100 µM, the CC50 (SF-539; [17]) was > 100 µM and the TGI (SF-539; read-out: pTGI) was > 100 µM. For the same compound, the GI50 (786-0) was 50.1 µM, the CC50 (786-0; [17]) was > 100 µM and the TGI (786-0; read-out: pTGI) was > 100 µM. The GI50 (UACC-62) was 3.24 µM, the CC50 (UACC-62; [17]) was > 100 µM and the TGI (UACC-62; read-out: pTGI) was > 100 µM. The GI50 (Hs-578T) was > 100 µM, the CC50 (Hs-578T; [17]) was > 100 µM and the TGI (Hs-578T; read-out: pTGI) was > 100 µM. For the same compound, the Activity (A498 [10]) was “tde”, the GI50 (CAKI-1) was 51.3 µM and the CC50 (CAKI-1; [17]) was > 100 µM. For the same compound, the TGI (CAKI-1; read-out: pTGI) was > 100 µM, the Activity (A498 [11]) was 15.98% and the Activity (A498 [12]) was “Active”. The Activity (A498 [13]) was 21.2%, the GI50 (SW-620) was > 100 µM and the CC50 (SW-620; [17]) was > 100 µM. The TGI (SW-620; read-out: pTGI) was > 100 µM, the GI50 (TK-10) was 0.537 µM and the CC50 (TK-10; [17]) was > 100 µM. The TGI (TK-10; read-out: pTGI (converted)) was 3.24 µM, the GI50 (K562) was 45.7 µM and the CC50 (K562; [17]) was > 100 µM. The TGI (K562; read-out: pTGI) was > 100 µM, the Activity (A498 [14]) was 0.91% and the GI50 (MOLT-4) was 77.6 µM. The CC50 (MOLT-4; [17]) was > 100 µM, the TGI (MOLT-4; read-out: pTGI) was > 100 µM and the Activity (A498 [15]) was 71.26%. The GI50 [16] was 24 µM, the CC50 [16, 17] was > 100 µM and the TGI ([16]; read-out: pTGI) was > 100 µM.

Source: ChEMBL document CHEMBL2412970, “Synthesis and anticancer activity of 2,4-disubstituted furo[3,2-b]indole derivatives” (Eur J Med Chem, 2013)
